Published values pooled from the literature.
Compare with care: the assays were run in different laboratories.
Target: Casein kinase I isoform epsilon (CSNK1E, Homo sapiens, UniProt P49674)

Structure (SMILES)	observed	mode	method	tested at	endpoint	value
Cc1nn(C)cc1-c1nc2c(N3CCN(Cc4ccc(Cl)cc4)CC3)c(Cl)cnc2[nH]1	binding		competition with immobilised ligand	1 µM	remaining binding	99%
CC(C)(C)c1cc(C=C(C#N)C#N)cc(Br)c1O	enzyme activity	inhibitor		0.5 µM	remaining activity	92.1%
Cn1cncc1[C@@](O)(COc1ccc(C#N)cc1-c1ccc(OC(F)(F)F)cc1)c1ccc(C#N)cc1	cell-free assay		competition with immobilised ligand	1 µM	remaining binding	100%
Cn1cc(-c2cc(F)cc(N3CCn4c(cc5c4CCCC5)C3=O)c2CO)cc(Nc2ccc(N3CCN(C4COC4)CC3)cn2)c1=O	enzyme activity	inhibitor		0.1 µM	inhibition	12%
Nc1ncc(-c2nc(N3CCOCC3)nc(N3CCOCC3)n2)c(C(F)F)n1	binding		competition with immobilised ligand	10 µM	remaining binding	38%
O=c1[nH]c2ccccc2n1C1CCN(Cc2ccc(-c3[nH]c4cc5ncnc5cc4nc3-c3ccccc3)cc2)CC1	enzyme activity			0.5 µM	remaining activity	107%
COc1ncccc1-c1cnn2ccc(N3CCN(C(=O)OC(C)C)CC3)nc12	binding		competition with immobilised ligand	1 µM	remaining binding	86%
N#CC1(c2ccccn2)CCN(Cc2cc(C(=O)O)c(=O)n3ccccc23)CC1	cell-free assay		competition with immobilised ligand	1 µM	remaining binding	100%
Cn1cc(-c2cccc(N3CCc4c(sc5c4CC(C)(C)C5)C3=O)c2CO)cc(Nc2ccncn2)c1=O	enzyme activity	inhibitor		1 µM	inhibition	1%
